Here are results for 167 variants from the RNAGym collection of RNA variant scans (doi:10.1126/science.aae0568).

B1: tRNA (parent)
chain: GUUCCGUUGGCGUAAUGGUAACGCGUCUCCCUCCUAAGGAGAAGACUGCGGGUUCGAGUCCCGUACGGAACG

Fewer inactive variants are shown than the library holds.

The variants in the data set derive from B1. The data set is described as follows: yeast fitness relative to wild type (ratio to wild type); higher = fitter; tRNA-Arg(CCU), competitive growth, 37 C, YPD. A digest of the protocol: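 Variants of the tRNA-Arg(CCU) gene were chemically synthesised with a 3% per-site mutation rate across 69 sites and placed at the native genomic locus in Saccharomyces cerevisiae. Six parallel replicates of the pooled strains were competed in YPD at 37°C for 24 hours, and gene amplicons from the start and end populations were read by 100-nucleotide paired-end sequencing. Darwinian fitness relative to wild type was derived from changes in genotype frequencies. Genotypes required ≥ 100 starting reads, and estimates < 0.5 were set to 0.5.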
As for A40U G52A C60U G63C, the yeast fitness turned out to be 0.661.
Regarding A40U G68A, the yeast fitness amounted to 0.923.
As to G38C A45U U54A C61U, the yeast fitness was at most 0.5.
The figure for G41A U54A is 0.674.
With G41A C61A the figure was 0.742; with A40C C46G, 0.975; with A40U A45U G67C, 0.582.
For the variant G39A A42G U59A, the yeast fitness is at most 0.5.
With G39C C46U G56A the figure was 0.694; with A40C U59G C60G, at most 0.5; with G39C G51C C55G, at most 0.5.
Regarding A40C U59A, the yeast fitness amounted to 0.801.
With A40C G51A the figure was 0.84; with G38U A69C, 0.892.
The figure for A40U U54C is 0.802; for A40U U54A it is 0.576.
With A40C G44A the figure was 0.913.
On to G39A U47A G68C, for which the yeast fitness is 0.597.
With G39A U53A A70G the figure was at most 0.5.
Regarding G38C A40C, the yeast fitness is 1.02.
For the variant G39C G56C A57G, the yeast fitness is at most 0.5.
The figure for G39A A57C is 0.663.
With G38C C46A U59C G68A the figure was at most 0.5; with G39A A40C C60U G68U, at most 0.5.
For G41A G67C, the yeast fitness was determined as 0.775.
As for G39A C60U, the yeast fitness worked out at 0.81.
As to A40C C49G A65G, the yeast fitness was 0.584.
With G39A G58C the figure was 0.948; with G39A G58A A69C, 0.592.
As for G39C A43C A45G, the yeast fitness was at most 0.5.
Regarding G41A U53G U59A C62G, the yeast fitness is at most 0.5.
With A40G A43G G67C the figure was 0.725; with A40C G56C, 0.609.
As to A40C G56A, the yeast fitness amounted to 0.883.
For the variant G39C C66U A69U, the yeast fitness amounted to 0.551.
The figure for G38U C46A is 0.783; for G39C C49G A65U it is at most 0.5; for A40U G63C it is 0.729.
As for A40U G63A, the yeast fitness came to 0.721.
For A40G G56A, the yeast fitness came out at 0.998.
For the variant G41A C60G C61U A65G, the yeast fitness amounted to 0.644.
The figure for G39A G48C C61A is at most 0.5; for G39C A70C it is 0.769.
With G39C A70G the figure was 0.915; with G39C A70U, 0.873; with A40G A42G A43G U59C, at most 0.5.
For A40U A43U C60U C62U C66U, the yeast fitness is at most 0.5.
Take A40G C61U: the yeast fitness came out at 0.741.
A40G C61G: the yeast fitness was found to be 0.628.
Take G39C U54G: the yeast fitness was 0.547.
The figure for A40C C66U is 0.895.
On to A40G C66U, for which the yeast fitness is 0.792.
The figure for G39U A45G G51A is 0.527.
The figure for A40C C62G is 0.66; for A40C C62A it is 0.651.
As for G38C U64A C66U, the yeast fitness was at most 0.5.
With A40C G68A, the yeast fitness is 0.933.
With A40C U53C U59A C66U the figure was at most 0.5.
With G39C U59C U64C A70C the figure was at most 0.5; with A40U U47C A69U, 0.815; with G39U A70C, 0.811.
The figure for A40U C55A G68U is at most 0.5; for G38C G39A A43C C60G A65C it is 0.518.
Take G38C C61U: the yeast fitness is 0.646.
On to G39C G48C, for which the yeast fitness came out at 0.688.
As for G38C U47G U59C, the yeast fitness is at most 0.5.
With G38C A42G A43G the figure was at most 0.5; with G38C A45U G63C C66G, at most 0.5; with G38C A45U, 0.599.
The figure for G41A G44C C61G is at most 0.5.
Regarding G39A C46U G67A, the yeast fitness was determined as 0.575.
With A40G A57U A65G the figure was 0.531; with G41A C60G G63A A65G, 0.529.
The figure for G41A C55G C66U is at most 0.5; for G41A A43G C60U it is 0.507.
For the variant G39C G44C G52C, the yeast fitness is 0.623.
In the case of A40C A57G G67A, the yeast fitness amounted to 0.554.
With A40G C62U C66G A69C the figure was at most 0.5; with A40C A45G G63A, 0.518.
As for A40U A42C C66A, the yeast fitness is at most 0.5.
Take A40U A65G A70U: the yeast fitness worked out at 0.591.
Turning to G41A A57U C60A G68C, the yeast fitness is at most 0.5.
Take G39C G52A G68A: the yeast fitness is at most 0.5.
On to G38C C60U, for which the yeast fitness amounted to 0.571.
With G38C C60G the figure was 0.567.
The figure for G39A is 0.986; for G39U it is 1.
As to G39C, the yeast fitness amounted to 0.93.
The figure for G39C U47A G58A G63A is at most 0.5.
Consider G39A G48A, for which the yeast fitness worked out at 0.94.
The figure for G38C A40U C61G is at most 0.5; for A40G C55U G56A U64G A69U it is at most 0.5.
With G39U U53A C55U the figure was 0.684; with A40U C49G A70U, 0.535.
G38U G63A: the yeast fitness came out at 0.743.
With A40U C60U the figure was 0.832.
Turning to A40U U53C, the yeast fitness is 0.735.
The figure for G41A C62A A70C is at most 0.5; for A40C A42C C49G it is at most 0.5.
In the case of G39A A42U C49A, the yeast fitness is at most 0.5.
With A40G C55U the figure was 0.663; with A40G C46U C60G C66G, at most 0.5.
Take G39C U59A: the yeast fitness is 0.779.
As for G38C C60A A70G, the yeast fitness was found to be 0.582.
For the variant G38U G51C, the yeast fitness was at most 0.5.
With A40U G51C the figure was 0.518; with A40G C62U C66A A70C, 0.563; with A40G U53A, 0.654.
With A40U A43G A65U the figure was 0.675; with G38C G68A, 0.62; with A40U A57G U59C U64G, at most 0.5.
With G39C A45G the figure was 0.661; with G39A U64C, 1.01.
Turning to G39A A42G C66U, the yeast fitness was at most 0.5.
Consider A40U G48A U64G, for which the yeast fitness came out at 0.631.
With A40G G68A the figure was 0.953; with A40G G68C, 0.709.
As to A40G A45C, the yeast fitness was 0.846.
With A40G A42G U59C the figure was 0.618; with G38A U59G A69G, at most 0.5.
With A40C G56A A70G the figure was 0.556.
As for G39C G50C C61G, the yeast fitness was at most 0.5.
On to A40C A43G C60U C61U, for which the yeast fitness was at most 0.5.
With G41A A45G G56A the figure was 0.582; with A40U G44C U64C, 0.944; with A40U A70G, 0.934.
With A40U A70U the figure was 0.99; with A40U A70C, 0.941; with G39C A43U U53C, 0.606.
With A40G A42G the figure was 0.986; with A40U C61U, 0.783; with A40C A42C, 0.619.
Turning to A40C A42U, the yeast fitness turned out to be 0.782.
The figure for G39C G68U is 0.762; for G39C C49U A65U it is at most 0.5; for A40G G48A G63A it is 0.774.
With A40G A57U the figure was 0.624.
Consider G38C U47G C62U, for which the yeast fitness stood at 0.521.
For the variant A40U G44C, the yeast fitness is 0.954.
With G38C A45C A57C A70U the figure was at most 0.5; with A40G U53A G63A, at most 0.5.
As to G39A A45C A65U C66U, the yeast fitness is at most 0.5.
In the case of A40C C60A, the yeast fitness stood at 0.654.
With G39U A45G G50C U54A G67A the figure was 0.673; with G41A C62U, 0.844.
With G41A C62A the figure was 0.777; with A40C C49A, 0.668.
With G39A C61G A70U the figure was at most 0.5.
For the variant G41A G50A C60U C66G, the yeast fitness was at most 0.5.
With A40G A65U the figure was 0.813; with A40G A65C, 0.858; with A40G A65G, 0.984.
With A40G G44A U47C the figure was 0.571; with G38C G51A A57U, at most 0.5.
With A40G A42U G67C the figure was at most 0.5; with A40G G41A A42C A43G G44A A70U, at most 0.5; with G39C A40G G48C, at most 0.5.
Consider G38C U54A A65C, for which the yeast fitness is 0.567.
As for A40U A45G C60A, the yeast fitness was at most 0.5.
The figure for A40U G56A G58C is 0.786; for A40G C49G it is 0.655.
With G41A A43G A70U the figure was 0.659.
The figure for G41A A42U G50C A70G is at most 0.5; for A40U C62U it is 0.87.
For G41A G48C A57U A65U C66A, the yeast fitness is at most 0.5.
With G39A C61U C62A the figure was 0.558; with G41A A42C A65C, 0.565.
